Data from PubChem BioAssay AID504382 (The Scripps Research Institute Molecular Screening Center, 2011).
Out of some 2,500 compounds screened, about 460 (18%) were called active.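 Rule for the calls: active = mean activation above a cutoff of low control average plus 3 SD from the earlier screen (cut at about 12% in these data); inactive = the rest.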 Not all results are given here.

assay: IANBD-channel fluorescence artefacts in buffer – biochemical, artefact control for cardiac RTF calcium sensitizer project, confirmation (AID 504382); conditions: IANBD fluorescence interference counterscreen, EC20 Ca2+, at 7.2 µM, stronger effect = higher value, scaled: EC20 calcium 0, EC100 calcium 100
Outline: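 timing = compound incubation 15 min at 25 °C before fluorescence reading | technique = fluorescence at 480 nm excitation, 540 nm emission | evaluation = interference relative to controls | replication = triplicate wells per compound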

SMILES	fluorescence artifact activation
CCOc1ccc(Cn2c3ccc(OC)cc3c3nc4ccccc4nc32)cc1	23.1% (active)
COc1ccc(/C=N/NC(=O)C(Cc2c[nH]c3ccccc23)NC(=O)OCC(C)C)cc1[N+](=O)[O-] (centres undefined)	0.1% (inactive)
CN(C)CCNC(=O)c1c(CSc2ccc(Cl)cc2)noc1C(=O)NCc1ccccc1	0.05% (inactive)
COCCN(CCOC)Cc1c(O)ccc2c1O/C(=C\c1ccco1)C2=O	0.11% (inactive)
CC(C)NC(=O)C1CCCN(c2nnc(-n3cccc3)s2)C1 (centres undefined)	316% (active)
O=C(NCC(=O)N(CC1CCCO1)C1(C(=O)NC2CCCCC2)CCCCC1)c1ccccc1 (centres undefined)	-0.09% (inactive)
O=C(O)c1ccc2c(c1)S(=O)(=O)c1ccccc1C2=O	0.03% (inactive)
Cc1cc([N+](=O)[O-])ccc1-c1ccc(/C=N/NC(=O)c2ccc(Br)o2)o1	0.29% (inactive)
COc1cccc(CN2CCNC(=O)C2CC(=O)N(C)Cc2cnccn2)c1OC (centres undefined)	0.09% (inactive)
Cn1nnc(NC(=S)NC(=O)/C=C/c2ccco2)n1	0.78% (inactive)
CCN1/C(=C/C=C/c2oc3ccc(-c4ccccc4)cc3[n+]2CC)Oc2ccc(-c3ccccc3)cc21	-0.02% (inactive)
C=CCn1c(O)c(CN2CCN(Cc3ccccc3)CC2)c(C)c(C#N)c1=O	0.03% (inactive)
O=C(c1cc(Cl)ccc1O)N1CCN(S(=O)(=O)c2cccs2)CC1	114% (active)
O=C(NCCc1ccc(F)cc1)c1cccc2c1C(=O)c1ccc(N3CCC(Cc4ccccc4)CC3)cc1S2(=O)=O	33.5% (active)
O=C(CSc1nc2ccccc2s1)c1cc2ccccc2o1	6.22% (inactive)
CCO[C@@H]1OC(C(=O)O)=C[C@H](c2coc3ccccc3c2=O)[C@H]1CCCO	1.71% (inactive)
O=C(NC1CCCCC1)c1ccccc1NC(=S)NC(=O)C1CCC1	8.42% (inactive)
Cn1cc(/C=C2\SC(=S)N(NC(=O)c3ccccc3Cl)C2=O)c2ccccc21	6.42% (inactive)
C=C1CCN([C@@H](Cc2ccccc2)C(=O)O)S(=O)(=O)c2ccccc21	4.75% (inactive)
CCOc1cc(C#N)ccc1OCC(=O)N1CCc2ccccc2C1	0.13% (inactive)
COc1ccc(CC(=O)NCc2csc(-c3cccs3)n2)cc1OC	0.03% (inactive)
O=C(NCCc1ccccc1)C1CCN(c2ncccn2)CC1	0.16% (inactive)
O=C(NC(NC(=S)Nc1ccccc1C(=O)O)C(Cl)(Cl)Cl)c1ccco1 (centres undefined)	0% (inactive)
NS(=O)(=O)c1cccc(NC(=O)CCc2ccc(S(=O)(=O)N3CCOCC3)cc2)c1	31.3% (active)

SMILES	fluorescence artifact activation
COc1ccccc1C(=O)n1nc(-c2ccccc2)nc1N	-0.09% (inactive)
Cc1noc(C)c1C(=O)Nc1nc2ccccc2s1	38.5% (active)
CN1C(=O)c2cccc3c(N)ccc(c23)C1=O	0.17% (inactive)
CC(=O)Nc1ccc(S(=O)(=O)N2CCN3CCCC3C2)cc1 (centres undefined)	-0.04% (inactive)
N#Cc1cccc(NC(=O)CSc2ccc3c4c(cccc24)C(=O)c2ccccc2-3)c1	0.19% (inactive)
CCN(CC)c1ccc2cc(-c3nnc(-c4ccncc4)o3)c(=O)oc2c1	1.48% (inactive)
CCC12OC(=N)C(C#N)(C1C)C(C#N)(C#N)C(c1ccccc1)O2 (centres undefined)	-0.03% (inactive)
COc1ccc(/C=N/NC(=O)c2cccnc2)cc1CN1CCOCC1	6.25% (inactive)
Cn1nc(NC(=O)C2CCC2C(=O)O)c2c(F)cccc21 (centres undefined)	7.56% (inactive)
Cc1nc(NC(=O)c2ccccc2[N+](=O)[O-])sc1C(=O)N(C)C	0.02% (inactive)
CC1(C)c2[nH]c3ccccc3c2C[C@H]2C(=O)N(Cc3ccc(F)cc3)C(=O)N21	0% (inactive)
Nc1ccc2c3c(cccc13)-c1ccccc1-2	0.02% (inactive)
COC(=O)[C@H](C)NC(=O)c1cc2c(cn1)[nH]c1ccccc12	0.32% (inactive)
Cc1cc(C)c(S(=O)(=O)Nc2ccc3[nH]c(=O)[nH]c3c2)c(C)c1	3.79% (inactive)
CCCCNC(=O)COC(=O)c1c2c(nc3ccccc13)/C(=C\c1cccs1)CC2	1.6% (inactive)
COC(=O)c1ccccc1NC(=O)[C@@H]1CCC(=O)N1C1OC(=O)c2c1ccc(OC)c2OC (some centres undefined)	0.09% (inactive)
O=C(NCc1ccco1)/C(=C\c1ccco1)NC(=O)c1ccc(Br)o1	24.4% (active)
Cn1cccc1Cc1nnc(SCC(=O)Nc2ccc(F)cc2F)n1-c1ccc(F)cc1	1.86% (inactive)
CC(COC(=O)c1ccccc1)(COC(=O)c1ccccc1)/[N+]([O-])=C/c1ccccc1	9.45% (inactive)
CN1C/C(=C\c2ccc(N3CCOCC3)cc2)C(=O)/C(=C/c2ccc(N3CCOCC3)cc2)C1	0.12% (inactive)
CC(=O)N(c1ccccc1)C1SC(=O)N(c2ccccc2)C1=O (centres undefined)	0.05% (inactive)
COc1cc(/C=C(\C#N)c2nc3ccccc3[nH]2)ccc1O	0.06% (inactive)
O=c1oc2c3c4c(cc2c(C(F)(F)F)c1CCN1CCOCC1)CCCN4CCC3	-0.03% (inactive)
CCOc1ccc(NC(=S)c2ccncc2)cc1	0.07% (inactive)

SMILES	fluorescence artifact activation
COc1ccc(/C=C2\SC(=O)N(CCC(=O)N3CCN(C)CC3)C2=O)cc1	-0.03% (inactive)
O=C1c2ccccc2-c2onc3ccc(Oc4ccccc4)c1c23	0.44% (inactive)
CN1CCc2c(sc3nc(SCC(N)=O)n(-c4ccccc4)c(=O)c23)C1	-0.02% (inactive)
CCCOc1cc(N(CC)CC)ccc1/C=C(/C#N)c1nc2ccc(C)cc2[nH]1	12.4% (active)
COc1cccc(CNC(=O)CCS(=O)(=O)c2cc3c(cc2C)NC(=O)CO3)c1	0.09% (inactive)
CCN(CC)c1ccc(/C=C(/C#N)C(=O)NC(C)C)o1	0.06% (inactive)
Cc1ccc(C(C)NC(=O)c2cccs2)cc1C (centres undefined)	174% (active)
Cc1[nH]c(=O)c(C#N)c(C)c1Cl	0.06% (inactive)
CCN(CC)c1ccc(/C=c2/sc3nnc(-c4ccccc4C)n3c2=O)cc1	0.53% (inactive)
Cc1cc(N2CCCC2)ccc1/C=C1\NC(=S)N(C)C1=O	5.61% (inactive)
COc1cccc(CC(NC(C)=O)C(=O)NC2CCN(c3nc(C)cc(C)c3C#N)CC2)c1OC (centres undefined)	6.12% (inactive)
COCCn1c(SCC(=O)Nc2ccc(NC(=O)c3ccco3)c(OC)c2)nc2ccccc2c1=O	1.13% (inactive)
CCOC(=O)CNc1ccc2c(c1)OCO2	2.35% (inactive)
CCN(CC)c1ccc2cc(C(C)=O)c(=O)oc2c1	0.03% (inactive)
O=S(=O)(Nc1nc2ccccc2nc1N1CCN(c2ccccn2)CC1)c1ccc(Cl)cc1	-0.09% (inactive)
CC(=O)Nc1ccc(N2C(=O)CSC2c2ccc(F)cc2)cc1 (centres undefined)	47.7% (active)
N#C/C(=C(/O)COC(=O)COc1ccc(Cl)cc1)c1nc2ccccc2[nH]1	0% (inactive)
C#CC[N+](C)(C)CCCCCCCCCC	13.8% (active)
Fc1ccc(CN2CCCN(C(=S)Nc3ccc(F)cc3)CC2)cc1	17.4% (active)
COc1ccc(S(=O)(=O)N(CC(C)C)C2CCS(=O)(=O)C2)cc1OC (centres undefined)	2.69% (inactive)
Cc1ccc(Cn2c(Sc3nnc(C)s3)nc3c2c(=O)[nH]c(=O)n3C)cc1	42.6% (active)
O=C(NC1CCCCC1)c1cccc2c1C(=O)c1ccc(N3CCC(Cc4ccccc4)CC3)cc1S2(=O)=O	0.54% (inactive)
CCN(CC)C(=O)Cn1c(C)c(/C=C/c2cc[n+](C)cc2)c2ccccc21	0.06% (inactive)
Cn1cc(C2=C(c3ccc(Cl)cc3Cl)C(=O)NC2=O)c2ccccc21	12.7% (active)

SMILES	fluorescence artifact activation
O=C(N/C(=C/c1cn(-c2ccccc2)nc1-c1ccccc1)C(=O)N1CCOCC1)c1ccc(Cl)cc1Cl	3.44% (inactive)
O=C(COc1ccc(Cl)cc1[N+](=O)[O-])N1CCCCC1	18.1% (active)
CCN(CC)c1ccc(/C=C/C(=O)C2C(=O)C=C(C)OC2=O)cc1 (centres undefined)	0.16% (inactive)
COc1ccc(Cc2n[nH]c(=O)c3ccccc23)cc1OC	0.32% (inactive)
N=C1/C(=C\c2coc3ccc(O)cc3c2=O)C(=O)N=C2SC=CN12	-0.02% (inactive)
CCOC(=O)/C(=C/C=C1\Sc2cc(OCC)c(OCC)cc2N1CC)C(C)=O	5.45% (inactive)
O=C(O)c1ccccc1-c1ccc(/C=C/c2cc(C(F)(F)F)[nH]c(=O)n2)o1	0.16% (inactive)
N#C/C(=C\c1ccccn1)c1nc2ccccc2s1	0.06% (inactive)
CN1CC=C2C(C#N)=C(N)C(C#N)(C#N)[C@H](c3ccoc3)[C@H]2C1	8.68% (inactive)
O=C1/C(=C/c2ccc(Br)cc2)Oc2cc(O)ccc21	17.9% (active)
CCC[C@@H](CN1CCC[C@H]1CN1C(N)=NC[C@@H]1Cc1ccccc1)N1C[C@@H](Cc2ccccc2)N(CCCC2CCCC2)C1=N	7.46% (inactive)
Cn1cc(/C=C2\SC(=S)N(NC(=O)c3ccccc3)C2=O)c2ccccc21	2.64% (inactive)
O=C(c1cn(-c2ccccc2)nc1-c1ccc(Br)cc1)N1CCOCC1	0.32% (inactive)
O=C(Nc1cccc(Cl)c1)c1cc(S(=O)(=O)NCCc2ccc(Cl)cc2)ccc1F	10.6% (inactive)
O=C(Nc1ccc(Cl)c(Cl)c1)Nc1ccc([N+](=O)[O-])cn1	8.85% (inactive)
C=CCNC(=O)NC(=O)COC(=O)CC(NC(N)=O)c1ccc(Cl)cc1 (centres undefined)	50.5% (active)
COc1ccccc1C1=NOC(Cn2c(=O)c3c(ncn3C)n(C)c2=O)C1 (centres undefined)	0.23% (inactive)
Cc1ccc(O)c(C(=O)c2cc(C#N)c(=O)n(-c3nccs3)c2)c1	0.06% (inactive)
CCN(CC)c1ccc2c(Cl)c(Br)c(=O)oc2c1	0.1% (inactive)
CC(CCc1ccc(O)cc1)NCCC(c1ccccc1)c1ccccc1 (centres undefined)	13.1% (active)
Cc1cccc(NC(=S)Nc2ccc(N3CCOCC3)cc2)c1C	0.78% (inactive)
N#C/C(=C/c1ccc(N2CCCCCC2)o1)c1ccc(Cl)cc1	12.3% (active)
